Published values gathered from unrelated publications.
Protocols differ between the studies behind these lines.
Target: Serine/threonine-protein kinase 17A (STK17A, Homo sapiens, UniProt Q9UEE5)
Effect on: enzyme activity
Residues used in one study (Q9UEE5 1-414): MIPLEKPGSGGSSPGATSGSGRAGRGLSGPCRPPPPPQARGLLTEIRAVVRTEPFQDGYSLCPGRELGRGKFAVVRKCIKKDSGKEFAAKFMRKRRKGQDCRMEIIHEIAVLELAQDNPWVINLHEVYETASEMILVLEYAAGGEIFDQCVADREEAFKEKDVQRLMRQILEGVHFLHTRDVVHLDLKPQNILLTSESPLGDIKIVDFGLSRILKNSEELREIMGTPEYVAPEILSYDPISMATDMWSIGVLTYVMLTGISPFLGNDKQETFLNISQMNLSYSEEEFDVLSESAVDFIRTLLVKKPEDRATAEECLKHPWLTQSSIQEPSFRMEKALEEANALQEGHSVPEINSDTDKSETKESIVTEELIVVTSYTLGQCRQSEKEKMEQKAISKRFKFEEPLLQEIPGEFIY

With `Cc1nn(CC(F)(F)F)cc1Nc1ncc(Br)c(NCc2ccc(S(N)(=O)=O)cc2)n1` the remaining activity was 93% (inhibitor, radiometric; 1 µM).
For `O=C(Nc1cnn(-c2csc(C(=O)NC3COC3)c2)c1)Nc1c(F)cccc1Cl`, the remaining activity was 89.4% (inhibitor; 5 µM).
For `O=c1cc(-c2cccc3c2Sc2ccccc2S3)oc(N2CCOCC2)c1`, the remaining activity was 98.2% (inhibitor; 0.5 µM).
For `O=C(Nc1cnn(-c2csc(C(=O)NC3COC3)c2)c1)Nc1ccccc1Cl`, the remaining activity was 98.4% (inhibitor; 5 µM).
For `Cc1cnc(NC2CCOCC2)nc1-n1cnc(C(=O)NC(CN)c2cc(F)cc(Cl)c2)c1` (centres unmarked), the remaining activity was 100% (inhibitor, radiometric; 1 µM).
For `Cc1ccc(C(=O)Nc2ccc(CN3CCN(C)CC3)c(C(F)(F)F)c2)cc1C#Cc1cnc2cccnn12`, the remaining activity was 100% (23.5 nM).
The remaining activity of `CC(C)(C)c1nc2c(s1)c1nc(N)ncc1c1ccc(NS(=O)(=O)c3c(F)cccc3F)c(F)c12` is reported as 80% (inhibitor, radiometric; 1 µM).
`CCCOc1ccc(OC)c(F)c1C(=O)c1ccc(C(=O)N[C@@H]2CNC[C@H]2NC(=O)c2ccc3[nH]ncc3c2)cc1` gave a remaining activity of 7% (inhibitor; 10 µM).
`Cc1nn(CC(F)(F)F)cc1Nc1ncc(Br)c(NCCc2cnc[nH]2)n1` gave a remaining activity of 63% (inhibitor, radiometric; 1 µM).
`CC(C)(O)[C@H]1CC[C@H](Nc2ccc3ncc(-c4cccc(C(F)(F)F)c4)n3n2)CC1` has a remaining activity of 106% (inhibitor; 1 µM).
With `Cc1nn(CC(F)(F)F)cc1Nc1ncc(C2CC2)c(NCc2ccc(S(N)(=O)=O)cc2)n1` the remaining activity was 105% (inhibitor, radiometric; 1 µM).
`COc1cc(Cl)c(C(=O)N[C@@H](CN[C@H]2CC[C@@H](N)CC2)Cc2ccc(C#N)cc2)cc1-c1ccc(CN[C@H](C)c2ccc(C)cc2)o1` has a remaining activity of 70% (inhibitor; 1 µM).
For `NS(=O)(=O)c1ccc(CNc2nc(Nc3cccc(CN4CCOCC4)c3)ncc2C2CC2)cc1`, the remaining activity was 108% (inhibitor, radiometric; 1 µM).
`CCN(CC)c1ccc(C2=NNC(=O)CC2C)cc1[N+](=O)[O-]` (centres unmarked) has a remaining activity of 100% (inhibitor; 10 µM).
